# ChEMBL document CHEMBL3397044, “Discovery and in vitro and in vivo profiles of N-ethyl-N-[2-[3-(5-fluoro-2-pyridinyl)-1H-pyrazol-1-yl]ethyl]-2-(2H-1,2,3-triazol-2-yl)-benzamide as a novel class of dual orexin receptor antagonist” (Bioorg Med Chem, 2015)
# What was measured:
# [1] = biological target: T1, Orexin/Hypocretin receptor type 1 (Homo sapiens) (UniProt O43613); assay: Antagonist activity against human OX1 receptor expressed in CHO cells assessed as reduction in [Ala6,12]orexin-A-induced intracellular Ca2+ mobilization incubated for 30 mins by Fluo-4 AM dye based fluorescence assay; assay type: functional, cell-based
# T1 sequence (whole entry): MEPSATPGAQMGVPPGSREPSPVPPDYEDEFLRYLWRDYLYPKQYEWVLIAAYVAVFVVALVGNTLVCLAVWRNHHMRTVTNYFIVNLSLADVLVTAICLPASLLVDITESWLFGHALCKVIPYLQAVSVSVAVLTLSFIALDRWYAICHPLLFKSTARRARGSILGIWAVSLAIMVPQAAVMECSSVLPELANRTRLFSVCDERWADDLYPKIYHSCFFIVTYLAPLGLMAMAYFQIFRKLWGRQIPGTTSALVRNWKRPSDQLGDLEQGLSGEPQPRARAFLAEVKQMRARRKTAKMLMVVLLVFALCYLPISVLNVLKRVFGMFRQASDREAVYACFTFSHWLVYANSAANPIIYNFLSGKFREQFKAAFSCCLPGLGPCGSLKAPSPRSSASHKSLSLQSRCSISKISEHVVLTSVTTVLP
# Method in brief: (§1)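 Cells seeded 2.4 × 10⁴/well, cultured 18 h. Loaded with Fluo-4 AM (0.5 µM final) in HBSS, 20 mM HEPES, 0.1% BSA, 2.5 mM probenecid, 0.2 mg/mL amaranth, pH 7.4, 37 °C 1 h. Washed, then antagonist for 30 min at room temperature. Peak minus basal fluorescence normalized to the [Ala6,12]orexin-A maximum. Kb = IC50/(1+[L]/EC50). At least three independent runs in duplicate.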
# [2] = biological target: T2, Orexin receptor type 2 (Homo sapiens) (UniProt O43614); assay: Antagonist activity against human OX2 receptor expressed in CHO cells assessed as reduction in [Ala6,12]orexin-A-induced intracellular Ca2+ mobilization incubated for 30 mins by Fluo-4 AM dye based fluorescence assay; assay type: functional, cell-based; method in brief: as §1
# T2 sequence (whole entry): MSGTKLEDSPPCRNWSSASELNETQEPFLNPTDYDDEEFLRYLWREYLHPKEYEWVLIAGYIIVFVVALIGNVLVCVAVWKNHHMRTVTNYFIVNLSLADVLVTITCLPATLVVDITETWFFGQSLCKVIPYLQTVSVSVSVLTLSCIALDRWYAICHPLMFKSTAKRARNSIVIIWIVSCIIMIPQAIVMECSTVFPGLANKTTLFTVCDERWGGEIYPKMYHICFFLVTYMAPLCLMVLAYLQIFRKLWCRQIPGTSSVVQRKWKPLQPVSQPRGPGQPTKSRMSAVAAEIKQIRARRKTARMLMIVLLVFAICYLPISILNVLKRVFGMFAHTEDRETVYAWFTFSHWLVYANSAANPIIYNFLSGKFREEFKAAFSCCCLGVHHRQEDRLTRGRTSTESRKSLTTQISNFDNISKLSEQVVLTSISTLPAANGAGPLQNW
# [3] = Drug metabolism in human liver microsomes at 5 uM after 15 mins; assay type: ADME; conditions: read-out: Drug metabolism
# Method in brief: (§2)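 Liver microsomes at 1 mg protein/mL with 5 µM compound, incubated 15 min. Value reported as percentage of compound metabolized.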
# [4] = Half life in human; assay type: ADME, organism-based; conditions: in vivo
# [5] = Half life in Sprague-Dawley rat at 2 mg/kg, iv; assay type: ADME, organism-based; set-up: dose 2 mg/kg, route intravenous; conditions: in vivo
# Method in brief: (§3)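 Fasted male Sprague–Dawley rats (n = 3) given 2 mg/kg iv. Vd and CL taken from the iv profile. T1/2 calculated as ln2·Vd/CL.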
# [6] = Drug metabolism in dog liver microsomes at 5 uM after 15 mins; assay type: ADME, Canis lupus familiaris; conditions: read-out: Drug metabolism; method in brief: as §2
# [7] = Tmax in dog at 3 mg/kg, po; assay type: ADME, organism-based, Canis lupus familiaris; set-up: dose 3 mg/kg, route oral; conditions: in vivo
# Method in brief: (§4)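 Fasted male rats dosed orally at 10 mg/kg, and male dogs at 3 mg/kg (n = 3). Tmax read from the oral profile. F calculated against the iv arm (rat 2 mg/kg, dog 0.5 mg/kg).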
# [8] = Oral bioavailability in Sprague-Dawley rat at 30 mg/kg; assay type: ADME, organism-based; conditions: in vivo
# [9] = Drug metabolism in rat liver microsomes at 5 uM after 15 mins; assay type: ADME; conditions: read-out: Drug metabolism; method in brief: as §2
# [10] = Clearance in Sprague-Dawley rat at 2 mg/kg, iv; assay type: ADME, organism-based; set-up: dose 2 mg/kg, route intravenous; conditions: in vivo; method in brief: as §3
# [11] = Volume of distribution in Sprague-Dawley rat at 2 mg/kg, iv; assay type: ADME, organism-based; set-up: dose 2 mg/kg, route intravenous; conditions: in vivo; method in brief: as §3
# [12] = Tmax in Sprague-Dawley rat at 30 mg/kg, po; assay type: ADME, organism-based; set-up: dose 30 mg/kg, route oral; conditions: in vivo
# [13] = Ratio of drug level in brain to plasma in Sprague-Dawley rat at 30 mg/kg, ip; assay type: ADME, organism-based; set-up: dose 30 mg/kg, route intraperitoneal; conditions: read-out: BPR
# Method in brief: (§5)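 Male rats dosed ip at 30 mg/kg. Drug concentrations measured in brain, CSF and plasma, and reported as brain/plasma and CSF/plasma ratios.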
# [14] = Half life in dog at 0.5 mg/kg, iv; assay type: ADME, organism-based, Canis lupus familiaris; set-up: dose 0.5 mg/kg, route intravenous; conditions: in vivo
# Method in brief: (§6)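 Male dogs given 0.5 mg/kg iv (n = 3). Vd and CL derived from the iv profile. T1/2 = ln2·Vd/CL.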
# [15] = Clearance in dog at 0.5 mg/kg, iv; assay type: ADME, organism-based, Canis lupus familiaris; set-up: dose 0.5 mg/kg, route intravenous; conditions: in vivo; method in brief: as §6
# [16] = Volume of distribution in dog at 0.5 mg/kg, iv; assay type: ADME, organism-based, Canis lupus familiaris; set-up: dose 0.5 mg/kg, route intravenous; conditions: in vivo; method in brief: as §6
# [17] = Oral bioavailability in dog at 3 mg/kg; assay type: ADME, organism-based, Canis lupus familiaris; conditions: in vivo; method in brief: as §4
# [18] = Ratio of drug level in CSF to plasma in Sprague-Dawley rat at 30 mg/kg, ip; assay type: ADME, organism-based; set-up: dose 30 mg/kg, route intraperitoneal; method in brief: as §5
# Rattus norvegicus = assay: Toxicity in Wistar rat assessed as effect on rotarod performance at 10 mg/kg, ip administered 30 mins prior to the test by rotarod test; assay type: organism-based; set-up: dose 10 mg/kg, route intraperitoneal; conditions: in vivo, 0.5 h
Structure (SMILES),Kb [1] [nM],Kb [2] [nM],further results
CCN(CCc1noc(-c2ccc(F)cn2)n1)C(=O)c1cc(C)ccc1-n1nccn1,8.09,23,–
CCN(CCn1ccc(-c2ccc(F)cn2)n1)C(=O)c1cc(Cl)ccc1-n1nccn1,1.48,2.82,"metabolised at 0.25 h, 5 µM [3]: 46.9%"
CCN(CCn1ccc(-c2ccc(F)cc2)n1)C(=O)c1cc(C)ccc1-n1nccn1,0.32,1.25,–
CCN(CCn1ccc(-c2ccc(F)cn2)n1)C(=O)c1cc(F)ccc1-n1nccn1,6.67,11.4,"metabolised at 0.25 h, 5 µM [3]: 35.3%"
CCN(CCn1ccc(-c2ccc(C(F)(F)F)cn2)n1)C(=O)c1cc(C)ccc1-n1nccn1,48.6,902,–
CCN(CCn1ccc(-c2ccc(F)cn2)n1)C(=O)c1cc(C)ccc1-n1nccn1,0.43,0.89,"metabolised at 0.25 h, 5 µM [3]: 35%"
CCN(CCn1ccc(-c2cccc(C)n2)n1)C(=O)c1cc(C)ccc1-n1nccn1,0.41,1.96,–
Cc1ccc(-n2nccn2)c(C(=O)N(CCn2ccc(-c3ccc(F)cn3)n2)C(C)C)c1,38.5,37.9,–
Cc1ccc(-n2nccn2)c(C(=O)NCCn2ccc(-c3ccc(F)cn3)n2)c1,152,376,–
Cc1ccc(-n2nccn2)c(C(=O)N2CCN(c3nc4cc(Cl)ccc4o3)CC[C@H]2C)c1 [SUVOREXANT],–,–,half-life [4]: 540 min
CCN(CCn1cc(-c2ccc(F)cn2)cn1)C(=O)c1cc(C)ccc1-n1nccn1,3.81,7.22,–
CCN(CCn1ccc(-c2ccc(F)cn2)n1)C(=O)c1cc(C)ccc1-c1ncccn1,2.52,4.01,"half-life [5]: 19.1 min; metabolised at 0.25 h, 5 µM [6]: 10.1%; Tmax [7]: 30 min; bioavailability [8]: 4.62%; metabolised at 0.25 h, 5 µM [3]: 19.7%; metabolised at 0.25 h, 5 µM [9]: 97.3%; clearance [10]: 65.2 mL/min/kg; Vd [11]: 1.79 L/kg; Tmax [12]: 40 min; Kp [13]: 0.13; half-life [14]: 67.8 min; clearance [15]: 13.1 mL/min/kg; Vd [16]: 1.29 L/kg; bioavailability [17]: 100%; Kp [18]: 0.03"
Cc1ccc(-c2nc3ccc(C)cn3c2CC(=O)N(C)C)cc1 [ZOLPIDEM],–,–,Activity (Rattus norvegicus): Toxic
CCN(CCc1cc(-c2ccc(F)cn2)no1)C(=O)c1cc(C)ccc1-n1nccn1,45.5,32.2,–
CCN(CCn1ccc(-c2ccc(F)cn2)n1)C(=O)c1cc(OC)ccc1-n1nccn1,119,638,–
CCN(CCc1cc(-c2ccc(F)cn2)on1)C(=O)c1cc(C)ccc1-n1nccn1,15.2,19.8,–
Cc1nc(C(=O)N2CCCC[C@H]2CNC(=O)c2cccc3occc23)c(-c2ccc(F)cc2)s1 [SB-649868],–,–,half-life [4]: 204 min
Cc1ccc(-n2nccn2)c(C(=O)N(C)CCn2ccc(-c3ccc(F)cn3)n2)c1,2.27,8.58,–
CCN(CCn1ccc(-c2cc(C(F)(F)F)ccn2)n1)C(=O)c1cc(C)ccc1-n1nccn1,28,66.4,–
CCN(CCn1ccc(-c2cccc(C(F)(F)F)n2)n1)C(=O)c1cc(C)ccc1-n1nccn1,3.19,3.92,–
